The subject of data set [1] is Mycobacterium tuberculosis. The experiment in a line: Antitubercular activity against Mycobacterium tuberculosis H37Rv ATCC 25618 assessed as inhibition of microbial growth incubated for 1 week by MABA method. It is filed as functional. The settings on record: H37Rv ATCC 25618, 168 h, time 1 weeks. In a few lines:
(§1)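 Microplate Alamar Blue assay in Middlebrook 7H9 broth with 10% OADC. Inoculum from fresh LJ culture was adjusted to McFarland 1 and diluted 1:20. DMSO stocks were two-fold serially diluted to final 0.125–512 µg/ml, with growth and sterile controls. Plates ran 1 week at 37 °C, then Alamar blue was added for 24 h. MIC is the lowest concentration preventing the blue-to-pink change.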
For orientation: Alamar Blue is a resazurin reagent that responds to reducing activity.

Data set [2] has as its system Mycobacterium tuberculosis. Nature of the data set: Potentiation of rifampicin-induced antimycobacterial activity against Mycobacterium tuberculosis H37Rv ATCC 25618 assessed as fold decrease in rifampicin MIC at 1/2X MIC incubated for 14 days in presence of rifampicin by MABA method. Particulars: time 14 day. It is filed as functional. The gist of the method:
(§2)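 Combination assay in Middlebrook 7H9 broth with 10% OADC. The reference drug (INH, RMP, SM or EMB) was varied from 1 to 1/32 of its MIC, and the test derivative was fixed at 1/2 its own MIC. Single-agent MICs were determined first by MABA. Inoculum was 1 McFarland, with 14 days of incubation at 37 °C. The endpoint was the lowest reference-drug concentration that inhibited growth.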

A short description of data set [3]: Cytotoxicity against human HTB-140 cells assessed as LDH release at 100 uM incubated for 72 hrs by LDH assay. It is filed as cell-based. The settings on record: htb-140, 72 h. The gist of the method:
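LDH release measured with a kit after 72 h exposure to 100 μM compound. Cells were seeded at 1×10^4 per well in DMEM or EMEM with 2% FBS. Absorbance was read at 490 nm. Release (%) = (A sample − A low control)/(A high control − A low control) × 100, with the Triton X-100 (1%) control taken as 100% release. Values are mean ± SD of three independent experiments run in triplicate.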

Data set [4] relates to Mycobacterium tuberculosis. Nature of the data set: Antitubercular activity against Mycobacterium tuberculosis Spec.192 assessed as reduction in bacterial growth incubated for 14 days in presence of 1/2 x MIC isoniazid by MABA method. It is filed as functional. The settings on record: Mycobacterium tuberculosis, 192, 336 h; time 14 day. The gist of the method:
(§3)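 Checkerboard-type combination in Middlebrook 7H9 with 10% OADC. The test derivative at 1 to 1/32 of its MIC alone was mixed with the reference drug fixed at 1/2 its MIC. 4 ml samples were inoculated with McFarland 1 suspension and incubated 14 days at 37 °C. MIC is the lowest derivative concentration in combination that inhibited growth in liquid medium.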

The test system of data set [5] is Mycobacterium tuberculosis. The experiment in a line: Potentiation of rifampicin-induced antimycobacterial activity against Mycobacterium tuberculosis Spec.192 assessed as fold decrease in rifampicin MIC at 1/2X MIC incubated for 14 days in presence of rifampicin by MABA method. The data set is classed as functional. Particulars: time 14 day. In a few lines:
as §2

In data set [6] the test system is Mycobacterium tuberculosis. The experiment in a line: Antitubercular activity against Mycobacterium tuberculosis Spec.192 assessed as inhibition of microbial growth incubated for 1 week by MABA method. The settings on record: Mycobacterium tuberculosis, 192, 168 h; time 1 weeks. It is filed as functional. In a few lines:
as §1

The test system of data set [7] is Staphylococcus epidermidis. The experiment in a line: Antibacterial activity against Staphylococcus epidermidis ATCC 12228 assessed as bacterial growth inhibition measured after 18 hrs by two-fold serial microdilution method. The data set is classed as functional. The gist of the method: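 Two-fold serial broth microdilution in MH II medium following modified CLSI procedures. Compounds were dissolved in DMSO and diluted in medium to at most 1% solvent, tested from 0.03125 to 512 μg/ml. Final inoculum 10^6 CFU/ml. MIC was taken as the lowest concentration with no visible growth after 18 h at 35 °C.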
A general note: In broth dilution the organism is exposed to a series of concentrations in liquid medium.

In data set [8] the test system is Mycobacterium tuberculosis. The experiment in a line: Antitubercular activity against Mycobacterium tuberculosis H37Rv ATCC 25618 assessed as reduction in bacterial growth incubated for 14 days in presence of 1/2 x MIC rifampicin by MABA method. It is filed as functional. The settings on record: H37Rv ATCC 25618, 336 h, time 14 day. The gist of the method:
as §3

For data set [9], the system named is Mycobacterium tuberculosis. Nature of the data set: Potentiation of ethambutol-induced antimycobacterial activity against Mycobacterium tuberculosis H37Rv ATCC 25618 assessed as fold decrease in ethambutol MIC at 1/2X MIC incubated for 14 days in presence of ethambutol by MABA method. The data set is classed as functional. Particulars: time 14 day. In a few lines: as §2

Data set [10] relates to Mycobacterium tuberculosis. The experiment in a line: Potentiation of ethambutol-induced antimycobacterial activity against Mycobacterium tuberculosis Spec.192 assessed as fold decrease in ethambutol MIC at 1/2X MIC incubated for 14 days in presence of ethambutol by MABA method. The data set is classed as functional. Particulars: time 14 day. In a few lines:
as §2

The test system of data set [11] is Mycobacterium tuberculosis. Nature of the data set: Antitubercular activity against Mycobacterium tuberculosis Spec.192 assessed as fractional inhibitory concentration index in presence of 1/2 x MIC streptomycin incubated for 14 days by MABA method. The settings on record: time 14 day. It is filed as functional. In a few lines:
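Interaction analysis in Middlebrook 7H9 with 10% OADC. Combination MICs came from mixing the derivative (1 to 1/32 MIC) with the reference drug at 1/2 MIC, and the reverse, after 14 days at 37 °C with McFarland 1 inoculum. FICI was calculated from the combination MIC values and the MICs alone.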

As a reminder, the MIC is the least concentration at which growth counts as inhibited.

Values after ≈ are worked out from the molar mass of the structure shown.

With `COc1ccc(-n2nnnc2Nc2cccc(Br)c2)cc1`, the MIC in data set [1] is 2 µg/mL; in [4] it was 0.25 µg/mL; in [6], 2 µg/mL; in data set [7] it was greater than 256 µg/mL; in data set [8] it was 0.5 µg/mL. For the same compound, the “fold change (FC)” value in data set [2], in [5], in data set [9] and in [10] was 2 each time. Also, in data set [3], the Activity is on record as less than 17%. The “fractional inhibitory concentration index (FICI)” value in [11] worked out at 0.5.

As for `COc1ccc(-n2nnnc2Nc2ccc(Br)cc2)cc1`, the MIC was 2 µg/mL in [1]; 0.25 µg/mL in data set [4]; 2 µg/mL in data set [6]; 256 µg/mL (≈ 739 µM) in data set [7]; 0.5 µg/mL in [8]. Besides, in data set [3], the Activity entry is listed as “Non-Toxic”. For the same compound, in [11], the “fractional inhibitory concentration index (FICI)” value was 0.375.

These data come from ChEMBL document CHEMBL4680121, “Development of (4-methoxyphenyl)-1H-tetrazol-5-amine regioisomers as a new class of selective antitubercular agents” (Eur J Med Chem, 2020).
